Reference: ChEMBL document CHEMBL3045292, “Synthesis and herbicidal activity of 2-(7-fluoro-3-oxo- 3,4-dihydro-2H-benzo[b][1,4]oxazin-6-yl)isoindoline-1,3-diones” (J Agric Food Chem, 2005)

Tests used:
[1] = Phytotoxicity against Oryza sativa (rice) assessed as growth inhibition at 15 g/ha post-emergence treatment measured after 15 days by crop-selectivity assay; assay type: organism-based; conditions: in vivo, read-out: GI
[2] = Phytotoxicity against Gossypium (cotton) assessed as growth inhibition at 30 g/ha post-emergence treatment measured after 15 days by crop-selectivity assay; assay type: organism-based; conditions: in vivo, read-out: GI
[3] = Phytotoxicity against Gossypium (cotton) assessed as growth inhibition at 15 g/ha post-emergence treatment measured after 15 days by crop-selectivity assay; assay type: organism-based; conditions: in vivo, read-out: GI
Glycine max [4] = experiment: Phytotoxicity against Glycine max (soybean) assessed as growth inhibition at 15 g/ha pre-emergence treatment measured after 15 days by crop-selectivity assay; assay type: organism-based; conditions: in vivo, other, 360 h
Gossypium [5] = experiment: Phytotoxicity against Gossypium (cotton) assessed as growth inhibition at 15 g/ha pre-emergence treatment measured after 15 days by crop-selectivity assay; assay type: organism-based; conditions: in vivo, other, 360 h
Zea mays [6] = experiment: Phytotoxicity against Zea mays (maize) assessed as growth inhibition at 7.5 g/ha pre-emergence treatment measured after 15 days by crop-selectivity assay; assay type: organism-based; conditions: in vivo, other, 360 h
Outline: (§1)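 Compounds were formulated as 100 g/L emulsifiable concentrates, with DMF as solvent and Tween-80 as emulsifier, then diluted in water to the required rate. They were sprayed on pot-grown plants in a greenhouse, in clay soil (pH 6.5, 1.6% organic matter, 37.3% clay, CEC 12.1 cmol/kg). Untreated and DMF-treated plants served as controls. Percent growth inhibition was scored visually 15 days after treatment.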

[7] = Phytotoxicity against Brassica rapa subsp. oleifera assessed as growth inhibition at 150 g/ha pre-emergence treatment measured after 15 days by crop-selectivity assay; assay type: organism-based; conditions: in vivo, read-out: GI
Digitaria sanguinalis [8] = experiment: Herbicidal activity against crabgrass Digitaria sanguinalis(hairy crabgrass) assessed as weed growth inhibition at post-emergence treatment […]; assay type: functional, organism-based
Outline: (§2)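 Pot-grown plants in the greenhouse, in clay soil (pH 6.5, 1.6% organic matter, 37.3% clay, CEC 12.1 cmol/kg). Compound was made up as a 100 g/L emulsified concentrate (DMF, Tween-80), diluted in water and sprayed at 75 g ai/ha. Pre-emergence spraying was 24 h after sowing; post-emergence at two-leaf (dicots) or one-leaf (monocots) stage. Untreated and DMF controls. Percent growth inhibition scored visually 15 days post-treatment.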

Gossypium [9] = experiment: Phytotoxicity against Gossypium (cotton) assessed as growth inhibition at 7.5 g/ha pre-emergence treatment measured after 15 days by crop-selectivity assay; assay type: organism-based; conditions: in vivo, other, 360 h
[10] = Phytotoxicity against Oryza sativa (rice) assessed as growth inhibition at 15 g/ha pre-emergence treatment measured after 15 days by crop-selectivity assay; assay type: organism-based; conditions: in vivo, read-out: GI
[11] = Phytotoxicity against Oryza sativa (rice) assessed as growth inhibition at 75 g/ha pre-emergence treatment measured after 15 days by crop-selectivity assay; assay type: organism-based; conditions: in vivo, read-out: GI
Glycine max [12] = experiment: Phytotoxicity against Glycine max (soybean) assessed as growth inhibition at 7.5 g/ha pre-emergence treatment measured after 15 days by crop-selectivity assay; assay type: organism-based; conditions: in vivo, other, 360 h
Digitaria sanguinalis [13] = experiment: Herbicidal activity against crabgrass Digitaria sanguinalis(hairy crabgrass) assessed as weed growth inhibition at 75 g/ha post-emergence treatment […]; assay type: functional; conditions: read-out: GI; outline: as §2
[14] = Phytotoxicity against Oryza sativa (rice) assessed as growth inhibition at 30 g/ha pre-emergence treatment measured after 15 days by crop-selectivity assay; assay type: organism-based; conditions: in vivo, read-out: GI
Zea mays [15] = experiment: Phytotoxicity against Zea mays (maize) assessed as growth inhibition at 15 g/ha pre-emergence treatment measured after 15 days by crop-selectivity assay; assay type: organism-based; conditions: in vivo, other, 360 h; outline: as §1
Gossypium [16] = experiment: Phytotoxicity against Gossypium (cotton) assessed as growth inhibition at 75 g/ha pre-emergence treatment measured after 15 days by crop-selectivity assay; assay type: organism-based; conditions: in vivo, other, 360 h
Gossypium [17] = experiment: Phytotoxicity against Gossypium (cotton) assessed as growth inhibition at 30 g/ha pre-emergence treatment measured after 15 days by crop-selectivity assay; assay type: organism-based; conditions: in vivo, other, 360 h
[18] = Phytotoxicity against Brassica rapa subsp. oleifera assessed as growth inhibition at 15 g/ha post-emergence treatment measured after 15 days by crop-selectivity assay; assay type: organism-based; conditions: in vivo, read-out: GI
[19] = Phytotoxicity against Glycine max (soybean) assessed as growth inhibition at 30 g/ha post-emergence treatment measured after 15 days by crop-selectivity assay; assay type: organism-based; conditions: in vivo, read-out: GI
Echinochloa crus-galli [20] = experiment: Herbicidal activity against Echinochloa crus-galli (barnyard grass) (barnyard grass) assessed as weed growth inhibition at 75 g/ha pre-emergence treatment […]; assay type: functional; conditions: read-out: GI; outline: as §2
[21] = Phytotoxicity against Glycine max (soybean) assessed as growth inhibition at 15 g/ha post-emergence treatment measured after 15 days by crop-selectivity assay; assay type: organism-based; conditions: in vivo, read-out: GI
Chenopodium album = experiment: Herbicidal activity against fat hen Chenopodium album assessed as weed growth inhibition at 75 g/ha pre-emergence treatment […]; assay type: functional; conditions: read-out: GI; outline: as §2
Amaranthus blitum = experiment: Herbicidal activity against Amaranthus blitum assessed as weed growth inhibition at 75 g/ha pre-emergence treatment […]; assay type: functional; conditions: read-out: GI; outline: as §2
[22] = Phytotoxicity against Gossypium (cotton) assessed as growth inhibition at 7.5 g/ha post-emergence treatment measured after 15 days by crop-selectivity assay; assay type: organism-based; conditions: in vivo, read-out: GI
Setaria viridis = experiment: Herbicidal activity against Setaria viridis (green foxtail) assessed as weed growth inhibition at 75 g/ha post-emergence treatment […]; assay type: functional; conditions: read-out: GI; outline: as §2
[23] = Phytotoxicity against Oryza sativa (rice) assessed as growth inhibition at 30 g/ha post-emergence treatment measured after 15 days by crop-selectivity assay; assay type: organism-based; conditions: in vivo, read-out: GI
Echinochloa crus-galli [24] = experiment: Herbicidal activity against Echinochloa crus-galli (barnyard grass) (barnyard grass) assessed as weed growth inhibition at 75 g/ha post-emergence treatment […]; assay type: functional; conditions: read-out: GI; outline: as §2
Zea mays [25] = experiment: Phytotoxicity against Zea mays (maize) assessed as growth inhibition at 30 g/ha pre-emergence treatment measured after 15 days by crop-selectivity assay; assay type: organism-based; conditions: in vivo, other, 360 h; outline: as §1
[26] = tested on: Brassica rapa subsp. oleifera; experiment: Phytotoxicity against Brassica rapa subsp. oleifera assessed as growth inhibition at 7.5 g/ha pre-emergence treatment measured after 15 days by crop-selectivity assay; assay type: organism-based; conditions: in vivo, other, 360 h
[27] = Phytotoxicity against Triticum aestivum (wheat) assessed as growth inhibition at 75 g/ha pre-emergence treatment measured after 15 days by crop-selectivity assay; assay type: organism-based; conditions: in vivo, read-out: GI; outline: as §1
[28] = Phytotoxicity against Glycine max (soybean) assessed as growth inhibition at 7.5 g/ha post-emergence treatment measured after 15 days by crop-selectivity assay; assay type: organism-based; conditions: in vivo, read-out: GI
[29] = Phytotoxicity against Zea mays (maize) assessed as growth inhibition at 15 g/ha post-emergence treatment measured after 15 days by crop-selectivity assay; assay type: organism-based; conditions: in vivo, read-out: GI; outline: as §1
[30] = Phytotoxicity against Zea mays (maize) assessed as growth inhibition at 30 g/ha post-emergence treatment measured after 15 days by crop-selectivity assay; assay type: organism-based; conditions: in vivo, read-out: GI; outline: as §1
Abutilon theophrasti = experiment: Herbicidal activity against Abutilon theophrasti (velvetleaf) assessed as weed growth inhibition at post-emergence treatment […]; assay type: functional, organism-based; outline: as §2
[31] = Phytotoxicity against Brassica rapa subsp. oleifera assessed as growth inhibition at 75 g/ha pre-emergence treatment measured after 15 days by crop-selectivity assay; assay type: organism-based; conditions: in vivo, read-out: GI
[32] = Phytotoxicity against Oryza sativa (rice) assessed as growth inhibition at 150 g/ha pre-emergence treatment measured after 15 days by crop-selectivity assay; assay type: organism-based; conditions: in vivo, read-out: GI
[33] = Phytotoxicity against Brassica rapa subsp. oleifera assessed as growth inhibition at 7.5 g/ha post-emergence treatment measured after 15 days by crop-selectivity assay; assay type: organism-based; conditions: in vivo, read-out: GI
[34] = Phytotoxicity against Zea mays (maize) assessed as growth inhibition at 7.5 g/ha post-emergence treatment measured after 15 days by crop-selectivity assay; assay type: organism-based; conditions: in vivo, read-out: GI; outline: as §1
[35] = tested on: Brassica rapa subsp. oleifera; experiment: Phytotoxicity against Brassica rapa subsp. oleifera assessed as growth inhibition at 15 g/ha pre-emergence treatment measured after 15 days by crop-selectivity assay; assay type: organism-based; conditions: in vivo, other, 360 h

Structure (SMILES) | inhibition at 360 h [1] | inhibition at 360 h [2] | inhibition at 360 h [3] | growth inhibition (GI) (Glycine max [4]) | growth inhibition (GI) (Gossypium [5]) | growth inhibition (GI) (Zea mays [6]) | inhibition at 360 h [7] | IC50 (Digitaria sanguinalis [8]) | growth inhibition (GI) (Gossypium [9]) | inhibition at 360 h [10] | inhibition at 360 h [11] | growth inhibition (GI) (Glycine max [12]) | inhibition of growth at 75 g/ha (Digitaria sanguinalis [13]) | inhibition at 360 h [14] | growth inhibition (GI) (Zea mays [15]) | growth inhibition (GI) (Gossypium [16]) | growth inhibition (GI) (Gossypium [17]) | inhibition at 360 h [18] | inhibition at 360 h [19] | inhibition of growth at 75 g/ha (Echinochloa crus-galli [20]) | further results
C#CCN1C(=O)COc2cc(F)c(N3C(=O)c4ccc(F)cc4C3=O)cc21 | > 10% | > 10% | > 10% | Non-toxic | Non-toxic | Non-toxic | > 10% | 4.8 g/ha | Non-toxic | 1% | > 10% | Non-toxic | > 80% | > 10% | Non-toxic | Non-toxic | Non-toxic | > 10% | > 10% | > 80% | inhibition at 360 h [21]: > 10%; inhibition of growth at 75 g/ha (Chenopodium album): > 80%; inhibition of growth at 75 g/ha (Amaranthus blitum): > 80%; inhibition at 360 h [22]: > 10%; inhibition of growth at 75 g/ha (Setaria viridis): > 80%; inhibition at 360 h [23]: > 10%; inhibition of growth at 75 g/ha (Echinochloa crus-galli [24]): > 80%; growth inhibition (GI) (Zea mays [25]): Non-toxic; growth inhibition (GI) [26]: Non-toxic; inhibition at 360 h [27]: > 10%; inhibition at 360 h [28]: > 10%; inhibition at 360 h [29]: 1%; inhibition at 360 h [30]: > 10%; IC50 (Abutilon theophrasti): 3.6 g/ha; inhibition at 360 h [31]: > 10%; inhibition at 360 h [32]: > 10%; inhibition at 360 h [33]: > 10%; inhibition at 360 h [34]: 1%; growth inhibition (GI) [35]: Non-toxic
C#CCN1C(=O)COc2cc(F)c(N3C(=O)C4=C(CCCC4)C3=O)cc21 [FLUMIOXAZIN] | > 10% | > 10% | > 10% | Non-toxic | Non-toxic | Non-toxic | > 10% | 2.5 g/ha | Non-toxic | > 10% | > 10% | Non-toxic | > 80% | > 10% | Non-toxic | Non-toxic | Non-toxic | > 10% | > 10% | > 80% | inhibition at 360 h [21]: > 10%; inhibition of growth at 75 g/ha (Chenopodium album): > 80%; inhibition of growth at 75 g/ha (Amaranthus blitum): > 80%; inhibition at 360 h [22]: > 10%; inhibition of growth at 75 g/ha (Setaria viridis): > 80%; inhibition at 360 h [23]: > 10%; inhibition of growth at 75 g/ha (Echinochloa crus-galli [24]): > 80%; growth inhibition (GI) (Zea mays [25]): Non-toxic; growth inhibition (GI) [26]: Non-toxic; inhibition at 360 h [27]: > 10%; inhibition at 360 h [28]: > 10%; inhibition at 360 h [29]: > 10%; inhibition at 360 h [30]: > 10%; IC50 (Abutilon theophrasti): 1 g/ha; inhibition at 360 h [31]: > 10%; inhibition at 360 h [32]: > 10%; inhibition at 360 h [33]: > 10%; inhibition at 360 h [34]: > 10%; growth inhibition (GI) [35]: Non-toxic
